In ChEMBL document CHEMBL5674884, “Ezh2 inhibition in Kras-driven lung cancer amplifies inflammation and associated vulnerabilities” (J Exp Med, 2018):
Each block holds one compound with its values, some of them ahead of it. Activity calls are given as the source filed them. The rule behind the calls is not given here.

How the values were obtained:
[1] = biological target: Histone-lysine N-methyltransferase EZH2 (Mus musculus) (UniProt Q61188); experiment: In vivo inhibition of Ezh2 in BALB/c nude mouse xenografted with KrasG12D/+ expressing NSCLC cells (unknown origin) assessed as upregulation of H3K27ac at 50 mg/kg, iv by IHC analysis; assay type: functional, organism-based
[2] = biological target: Histone-lysine N-methyltransferase EZH2 (Mus musculus) (UniProt Q61188); experiment: In vivo inhibition of Ezh2 in BALB/c nude mouse expressing KrasG12D/+ assessed as Erk1/2 phosphorylation at 50 mg/kg, iv in the presence of BTZ/NM by IHC staining; assay type: functional, organism-based
Method in brief: (§1)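 Tumors from mice given daily GSK126/vehicle then alternating BTZ/NM, stained by IHC (n = 3 animals). Lung area divided into equal fields; ten fields per animal counted automatically for immunoreactive cells.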

NSCLC [3] = experiment: Anti-tumor activity against Kras G12D/+ expressing mouse NSCLC cells xenografted in BALB/c nude mouse assessed as decrease in frequency distribution of lesions at 50 mg/kg, iv for 30 days; assay type: functional, organism-based; settings: time 30.0 day
NSCLC [4] = experiment: Antiinflammatory activity in […] EZH2 inhibited mouse NSCLC cells xenografted in BALB/C mouse assessed as upregulation of JAK/STAT pathway at 50 mg/kg, iv for 10 days; assay type: functional, organism-based; settings: time 10.0 day
Method in brief: (§2)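 Tail vein grafts of Kras G12D/+;Trp53-/- cells in nude mice, treated daily with 50 mg/kg GSK126 for 10 d (n = 4) or to humane endpoint (n = 3), or vehicle (n = 2). GFP+ tumor cells sorted by FACS, RNA-seq run, fold change taken over vehicle, and pathway activity inferred by PROGENy scoring.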

[5] = biological target: Histone-lysine N-methyltransferase EZH2 (Mus musculus) (UniProt Q61188); experiment: In vivo inhibition of Ezh2 in BALB/c nude mouse expressing KrasG12D/+ assessed as cleaved Caspase-3 at 50 mg/kg, iv in the presence of BTZ/NM by IHC staining; assay type: functional, organism-based; method in brief: as §1
NSCLC [6] = experiment: Antitumor activity against KrasG12D/+ expressing mouse NSCLC cells xenografted in BALB/c nude mouse assessed as reduced cell proliferation at 50 mg/kg, iv in the presence of BTZ/NM; assay type: functional, organism-based; method in brief: as §1
[7] = biological target: Histone-lysine N-methyltransferase EZH2 (Homo sapiens) (UniProt Q15910); experiment: Inhibition of Ezh2 in human A549 cells assessed as p65 phosphorylation by Immunoblot analysis; assay type: cell-based
Method in brief: (§3)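 A549, H1944 and H2122 cells treated continuously 5 d with GSK126 or vehicle, then replated at low confluence. Whole-cell RIPA extracts immunoblotted for phospho-p65 (S536) and total p65.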

[8] = biological target: Histone-lysine N-methyltransferase EZH2 (Mus musculus) (UniProt Q61188); experiment: In vivo inhibition of Ezh2 in BALB/c nude mouse expressing Kras G12D/+ assessed as Erk1/2 expression level at 50 mg/kg, iv by immunoblotting analysis; assay type: functional, organism-based
[9] = biological target: Histone-lysine N-methyltransferase EZH2 (Mus musculus) (UniProt Q61188); experiment: In vivo inhibition of Ezh2 in BALB/c nude mouse expressing KrasG12D/+ assessed as phospho-Akt expression at 50 mg/kg, iv in the presence of BTZ/NM by Immunoblot analysis; assay type: functional, organism-based
Method in brief: (§4)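 Mice with Kras G12D/+;Trp53-/- lung grafts given GSK126 or vehicle, randomized after 15 d to one maximum tolerated dose of BTZ and NM, and sacrificed 20 h later. Tumor lysates in RIPA with protease/phosphatase inhibitors, equal protein run on 4-12% Bis-Tris gels and immunoblotted with ECL detection for phospho-Akt, cleaved Parp1 and cleaved caspase-3.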

[10] = biological target: Histone-lysine N-methyltransferase EZH2 (Homo sapiens) (UniProt Q15910); experiment: Inhibition of Ezh2 in human A549 cells assessed as enhanced NF- kappa B activity; assay type: cell-based
Method in brief: (§5)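 A549 cells carrying an NF-kB-responsive element/minimal TA promoter luciferase reporter, pretreated with GSK126 or vehicle. Stimulated with TNF-a for 3 h, or continuously with TNF-a or LPS over 16 h. Luminescence read on plate reader; two-way ANOVA; three independent experiments.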

NSCLC [11] = experiment: Anti-tumor activity against Ezh2i knockdown NSCLC cells (unknown origin) xenografted in BALB/c nude mouse assessed as increase in lifespan at 50 mg/kg, iv measured for 30 days; assay type: functional, organism-based; settings: time 30.0 day
[12] = biological target: Histone-lysine N-methyltransferase EZH2 (Mus musculus) (UniProt Q61188); experiment: Inhibition of Ezh2 in mouse NSCLC cells co-cultured with Raw264.7 cells assessed as H3K27ac level by qRT-PCR analysis; assay type: cell-based
[13] = biological target: Histone-lysine N-methyltransferase EZH2 (Mus musculus) (UniProt Q61188); experiment: In vivo inhibition of Ezh2 in BALB/c nude mouse xenografted with KrasG12D/+ expressing NSCLC cells (unknown origin) assessed as upregulation of H3K27ac at 50 mg/kg, iv by qRT-PCR analysis; assay type: functional, organism-based
NSCLC [14] = experiment: Antitumor activity against KrasG12D/+ expressing mouse NSCLC cells xenografted in BALB/c nude mouse assessed as increase in survival rate at 50 mg/kg, iv in the presence of BTZ/NM; assay type: functional, organism-based
Method in brief: (§6)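 Nude mice with tail-vein Kras G12D/+;Trp53-/- grafts dosed daily with GSK126 or vehicle from day 4 (n = 7/6). BTZ and NM then given on alternating days from day 19: BTZ 0.8 mg/kg on day one, 0.2 mg/kg plus NM 5 mg/kg on day two. Luciferase imaging analyzed by two-way ANOVA; survival recorded to humane endpoint.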

[15] = biological target: Histone-lysine N-methyltransferase EZH2 (Homo sapiens) (UniProt Q15910); experiment: Inhibition of Ezh2 in LPS stimulated human A549 cells assessed as enhanced NF- kappa B activity; assay type: cell-based; method in brief: as §5
[16] = biological target: Histone-lysine N-methyltransferase EZH2 (Homo sapiens) (UniProt Q15910); experiment: Inhibition of Ezh2 in human NCI-H1944 cells assessed as p65 phosphorylation by Immunoblot analysis; assay type: cell-based; method in brief: as §3
[17] = biological target: Histone-lysine N-methyltransferase EZH2 (Mus musculus) (UniProt Q61188); experiment: In vivo inhibition of Ezh2 in BALB/c nude mouse expressing KrasG12D/+ assessed as Caspase-3 cleavage expression at 50 mg/kg, iv in the presence of BTZ/NM by Immunoblot analysis; assay type: functional, organism-based; method in brief: as §4
[18] = biological target: Histone-lysine N-methyltransferase EZH2 (Mus musculus) (UniProt Q61188); experiment: In vivo inhibition of Ezh2 in BALB/c nude mouse expressing Kras G12D/+ assessed as reduction of Akt phosphorylation at 50 mg/kg, iv by immunoblotting analysis; assay type: functional, organism-based; method in brief: as §4
NSCLC [19] = experiment: Antitumor activity against KrasG12D/+ expressing mouse NSCLC cells xenografted in BALB/c nude mouse assessed as reduced tumor growth at 50 mg/kg, iv in the presence of BTZ/NM; assay type: functional, organism-based; method in brief: as §6
[20] = biological target: Histone-lysine N-methyltransferase EZH2 (Homo sapiens) (UniProt Q15910); experiment: Inhibition of Ezh2 in human NCI-H2122 cells assessed as p65 phosphorylation by Immunoblot analysis; assay type: cell-based; method in brief: as §3
[21] = biological target: Histone-lysine N-methyltransferase EZH2 (Homo sapiens) (UniProt Q15910); experiment: Inhibition of Ezh2 in TNF-alpha stimulated human A549 cells assessed as enhanced NF- kappa B activity; assay type: cell-based; method in brief: as §5
NSCLC [22] = experiment: Antitumor activity against Kras G12D/+ expressing mouse NSCLC cells xenografted in BALB/c nude mouse assessed as reduction in lung adenoma formation at 50 mg/kg, iv for 12 days by H&E staining analysis; assay type: functional, organism-based; settings: time 12.0 day
NSCLC [23] = experiment: Antiinflammatory activity in […] EZH2 inhibited mouse NSCLC cells xenografted in BALB/C mouse assessed as upregulation of NF-kappaB pathway at 50 mg/kg, iv for 10 days; assay type: functional, organism-based; settings: time 10.0 day; method in brief: as §2
NSCLC [24] = experiment: Antitumor activity against Kras G12D/+ expressing mouse NSCLC cells xenografted in BALB/c nude mouse assessed as reduction in tumor burden at 50 mg/kg, iv for 30 days; assay type: functional, organism-based; settings: time 30.0 day
[25] = biological target: Histone-lysine N-methyltransferase EZH2 (Mus musculus) (UniProt Q61188); experiment: In vivo inhibition of EZH2 in BALB/c nude mouse xenografted with Kras G12D/+ NSCLC cells (unknown origin) assessed as H3K27me3 level at 50 mg/kg, iv for 30 days by IHC analysis; assay type: functional, organism-based; settings: time 30.0 day
[26] = biological target: Histone-lysine N-methyltransferase EZH2 (Mus musculus) (UniProt Q61188); experiment: In vivo inhibition of Ezh2 in BALB/c nude mouse xenografted with KrasG12D/+ expressing NSCLC cells (unknown origin) assessed as upregulation of H3K27me3 at 50 mg/kg, iv by IHC analysis; assay type: functional, organism-based
NSCLC [27] = experiment: Upregulation of Cxcr4 gene in mouse NSCLC cells expressing KrasG12D/+; assay type: functional, cell-based
NSCLC [28] = experiment: Antiinflammatory activity in […] EZH2 inhibited mouse NSCLC cells xenografted in BALB/C mouse assessed as upregulation of TNF-alpha pathway at 50 mg/kg, iv for 10 days; assay type: functional, organism-based; settings: time 10.0 day; method in brief: as §2
[29] = biological target: Histone-lysine N-methyltransferase EZH2 (Mus musculus) (UniProt Q61188); experiment: In vivo inhibition of Ezh2 in BALB/c nude mouse expressing KrasG12D/+ assessed as increased survival rate at day 21 at 50 mg/kg, iv in the presence of BTZ/NM; assay type: functional, organism-based; method in brief: as §6
[30] = biological target: Histone-lysine N-methyltransferase EZH2 (Mus musculus) (UniProt Q61188); experiment: In vivo inhibition of Ezh2 in BALB/c nude mouse expressing KrasG12D/+ assessed as Parp1 expression at 50 mg/kg, iv in the presence of BTZ/NM by Immunoblot analysis; assay type: functional, organism-based; method in brief: as §4
NSCLC [31] = experiment: Antitumor activity in KrasG12D/+ harbouring mouse NSCLC cells xenografted in BALB/c nude mouse assessed as reduced tumor progression; assay type: functional; settings: dose 50.0 mg/kg, route iv
[32] = biological target: Histone-lysine N-methyltransferase EZH2 (Mus musculus) (UniProt Q61188); experiment: In vivo inhibition of Ezh2 in BALB/c nude mouse expressing Kras G12D/+ assessed as Erk1/2 expression level at 50 mg/kg, iv by IHC staining; assay type: functional, organism-based; method in brief: as §1
A549 [33] = experiment: Reversal of GSK126 dependent antiinflammatory activity in human A549 cells assessed as decrease in Il1ra level by qRT-PCR analysis; assay type: functional, cell-based
A549 [34] = experiment: Reversal of GSK126 dependent antiinflammatory activity in human A549 cells assessed as decrease in IL-6 level by qRT-PCR analysis; assay type: functional, cell-based
A549 [35] = experiment: Reversal of GSK126 dependent antiinflammatory activity in human A549 cells assessed as decrease in Ccl2 level by qRT-PCR analysis; assay type: functional, cell-based
A549 [36] = experiment: Reversal of GSK126 dependent antiinflammatory activity in human A549 cells assessed as decrease in Irak1 level by qRT-PCR analysis; assay type: functional, cell-based

Histone-lysine N-methyltransferase EZH2 (Mus musculus), sequence (Q61188 whole entry): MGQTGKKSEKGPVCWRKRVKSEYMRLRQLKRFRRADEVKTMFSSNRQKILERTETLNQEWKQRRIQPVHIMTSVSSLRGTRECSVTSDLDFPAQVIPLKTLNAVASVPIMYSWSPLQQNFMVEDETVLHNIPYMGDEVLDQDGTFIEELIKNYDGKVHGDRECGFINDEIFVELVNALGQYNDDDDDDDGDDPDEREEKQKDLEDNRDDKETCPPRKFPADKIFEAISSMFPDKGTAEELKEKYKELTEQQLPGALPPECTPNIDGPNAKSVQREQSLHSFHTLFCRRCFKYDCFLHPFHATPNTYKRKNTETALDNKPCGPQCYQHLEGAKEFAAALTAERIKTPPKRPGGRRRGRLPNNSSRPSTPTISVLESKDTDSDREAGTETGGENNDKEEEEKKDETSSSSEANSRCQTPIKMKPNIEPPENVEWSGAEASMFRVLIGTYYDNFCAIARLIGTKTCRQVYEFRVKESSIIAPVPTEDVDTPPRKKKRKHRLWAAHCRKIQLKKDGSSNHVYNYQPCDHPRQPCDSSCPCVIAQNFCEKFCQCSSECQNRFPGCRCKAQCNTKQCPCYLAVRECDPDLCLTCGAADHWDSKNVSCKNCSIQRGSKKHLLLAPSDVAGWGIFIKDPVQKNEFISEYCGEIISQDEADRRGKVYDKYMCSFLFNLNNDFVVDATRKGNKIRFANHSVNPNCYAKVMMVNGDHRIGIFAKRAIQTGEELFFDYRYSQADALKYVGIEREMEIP
Histone-lysine N-methyltransferase EZH2 (Homo sapiens), sequence (Q15910 whole entry, looked up): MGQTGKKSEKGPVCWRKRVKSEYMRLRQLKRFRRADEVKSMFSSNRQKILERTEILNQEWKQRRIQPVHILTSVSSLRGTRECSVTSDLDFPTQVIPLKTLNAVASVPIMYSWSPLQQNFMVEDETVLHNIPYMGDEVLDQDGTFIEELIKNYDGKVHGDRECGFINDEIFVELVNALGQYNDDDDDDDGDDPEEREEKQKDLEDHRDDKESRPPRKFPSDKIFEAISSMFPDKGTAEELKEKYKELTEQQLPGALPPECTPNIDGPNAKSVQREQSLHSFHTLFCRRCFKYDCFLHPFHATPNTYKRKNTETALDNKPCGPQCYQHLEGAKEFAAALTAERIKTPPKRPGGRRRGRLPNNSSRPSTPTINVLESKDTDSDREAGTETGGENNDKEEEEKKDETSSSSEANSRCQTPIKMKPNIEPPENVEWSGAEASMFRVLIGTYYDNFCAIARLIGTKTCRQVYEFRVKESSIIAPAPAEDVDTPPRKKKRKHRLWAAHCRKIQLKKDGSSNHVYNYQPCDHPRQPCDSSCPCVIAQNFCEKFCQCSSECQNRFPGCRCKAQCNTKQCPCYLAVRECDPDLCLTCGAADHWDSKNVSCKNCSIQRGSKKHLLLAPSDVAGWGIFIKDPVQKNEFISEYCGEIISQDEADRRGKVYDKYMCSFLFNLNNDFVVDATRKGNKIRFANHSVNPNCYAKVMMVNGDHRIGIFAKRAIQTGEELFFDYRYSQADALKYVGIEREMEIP

- inhibition [1]: Active
- inhibition [2]: Active
- inhibition [5]: Active
- inhibition [7]: Active
- inhibition [8]: Active
- inhibition [9]: Active
- inhibition [10]: Active
- inhibition [12]: Active
- inhibition [13]: Active
- inhibition [15]: Active
- inhibition [16]: Active
- inhibition [17]: Active
- inhibition [18]: Active
- inhibition [20]: Active
- inhibition [21]: Active
- inhibition [25]: Active
- inhibition [26]: Active
- inhibition [30]: Active
- inhibition [32]: Active
SMILES: CC[C@H](C)n1cc(C)c2c(C(=O)NCc3c(C)cc(C)[nH]c3=O)cc(-c3ccc(N4CCNCC4)nc3)cc21
- Activity (NSCLC [3]): Active
- Activity (NSCLC [4]): Active
- Activity (NSCLC [6]): Active
- Activity (NSCLC [11]): Active
- Activity (NSCLC [14]): Active
- Activity (NSCLC [19]): Active
- Activity (NSCLC [22]): Active
- Activity (NSCLC [23]): Active
- Activity (NSCLC [24]): Active
- Activity (NSCLC [27]): Active
- Activity (NSCLC [28]): Active
- inhibition [29]: Active
- Activity (NSCLC [31]): Active

SMILES: CN1CC[C@H](c2c(O)cc(O)c3c(=O)cc(-c4ccccc4Cl)oc23)[C@H](O)C1
- Activity (A549 [33]): Active
- Activity (A549 [34]): Active
- Activity (A549 [35]): Active
- Activity (A549 [36]): Active
